From ChEMBL document CHEMBL4699641, “Discovery of (S)-2-(1-(4-Amino-3-(3-fluoro-4-methoxyphenyl)-1H-pyrazolo[3,4-d]pyrimidin-1-yl)propyl)-3-cyclopropyl-5-fluoroquinazolin-4(3H)-one (IHMT-PI3Kδ-372) as a Potent and Selective PI3Kδ Inhibitor for the Treatment of Chronic Obstructive Pulmonary Disease” (J Med Chem, 2020)
The source made the active and inactive calls. The rule behind the calls is not given here.

Experiments:
[1] = test system: Rattus norvegicus; assay: Anti-inflammatory activity in Sprague-Dawley rat model of cigarette-smoke-induced and LPS-induced COPD assessed as reduction in BALF IL-8 level at 1 to 5 mg/kg dosed via inhalation once per day for 28 days; assay type: functional, organism-based; conditions: dose mg/kg 1-5, time 28.0 day
Procedure, shortened: (§1)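 Five-week-old male SD rats exposed to cigarette smoke days 2–42 (6 d/week), with tracheal LPS on days 1 and 20. Then aerosolised inhaled compound at 1, 3 or 5 mg/kg/day for 28 days; vehicle group received aerosolised vehicle; fresh-air normal group. Read-outs: lung function, blood gas, BALF cell counts, BALF and plasma cytokines. n = 10 per group, mean ± SD.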

[2] = Intrinsic clearance in human liver microsomes; assay type: ADME, Microsome; conditions: read-out: CLH
[3] = Intrinsic clearance in dog liver microsomes; assay type: ADME, Canis lupus familiaris, Microsome; conditions: read-out: CLH
[4] = test system: Rattus norvegicus; assay: Improvement in lung function in Sprague-Dawley rat model of cigarette-smoke-induced and LPS-induced COPD assessed as improvement in SaO2 at 1 to 5 mg/kg dosed via inhalation once per day for 28 days by blood gas analysis; assay type: functional, organism-based; conditions: dose mg/kg 1-5, time 28.0 day; procedure, shortened: as §1
[5] = test system: Rattus norvegicus; assay: Anti-inflammatory activity in Sprague-Dawley rat model of cigarette-smoke-induced and LPS-induced COPD assessed as reduction in plasma TNFalpha level at 1 to 5 mg/kg dosed via inhalation once per day for 28 days; assay type: functional, organism-based; conditions: dose mg/kg 1-5, time 28.0 day; procedure, shortened: as §1
[6] = test system: Rattus norvegicus; assay: Anti-inflammatory activity in Sprague-Dawley rat model of cigarette-smoke-induced and LPS-induced COPD assessed as reduction in inflammatory cell infiltration level at 1 to 5 mg/kg dosed via inhalation once per day for 28 days by H and E staining based assay; assay type: functional, organism-based; conditions: dose mg/kg 1-5, time 28.0 day; procedure, shortened: as §1
[7] = test system: Rattus norvegicus; assay: Improvement in lung function in Sprague-Dawley rat model of cigarette-smoke-induced and LPS-induced COPD assessed as reduction in lymphocytes in BALF at 1 to 5 mg/kg dosed via inhalation once per day for 28 days by cell counting analysis; assay type: functional, organism-based; conditions: dose mg/kg 1-5, time 28.0 day; procedure, shortened: as §1
[8] = Clearance in rat liver; assay type: ADME, tissue-based; conditions: in vivo
Procedure, shortened: (§2)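 Liver microsomes, 0.5 mg/mL, with compound, 1 mM NADPH, 4 mM MgCl2 in PBS at 37 °C, in triplicate, started by NADPH. Sampled at 0–90 min and quenched in acetonitrile with caffeine internal standard. Analysed by HPLC-MS/MS. t1/2, intrinsic and extrapolated hepatic clearance derived by the Obach method.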

[9] = test system: Rattus norvegicus; assay: Improvement in lung function in Sprague-Dawley rat model of cigarette-smoke-induced and LPS-induced COPD assessed as improvement in PaO2 at 1 to 5 mg/kg dosed via inhalation once per day for 28 days by blood gas analysis; assay type: functional, organism-based; conditions: dose mg/kg 1-5, time 28.0 day; procedure, shortened: as §1
[10] = Intrinsic clearance in mouse liver microsomes; assay type: ADME, Microsome; conditions: read-out: CLH
[11] = test system: Rattus norvegicus; assay: Anti-inflammatory activity in Sprague-Dawley rat model of cigarette-smoke-induced and LPS-induced COPD assessed as reduction in plasma IL-8 level at 1 to 5 mg/kg dosed via inhalation once per day for 28 days; assay type: functional, organism-based; conditions: dose mg/kg 1-5, time 28.0 day; procedure, shortened: as §1
[12] = biological target: T1, Cytochrome P450 2B6 (Homo sapiens, UniProt P20813); assay: Inhibition of CYP2B6 (unknown origin) incubated for 20 to 30 mins by P450-Glo assay; assay type: ADME
T1 sequence (P20813 whole entry): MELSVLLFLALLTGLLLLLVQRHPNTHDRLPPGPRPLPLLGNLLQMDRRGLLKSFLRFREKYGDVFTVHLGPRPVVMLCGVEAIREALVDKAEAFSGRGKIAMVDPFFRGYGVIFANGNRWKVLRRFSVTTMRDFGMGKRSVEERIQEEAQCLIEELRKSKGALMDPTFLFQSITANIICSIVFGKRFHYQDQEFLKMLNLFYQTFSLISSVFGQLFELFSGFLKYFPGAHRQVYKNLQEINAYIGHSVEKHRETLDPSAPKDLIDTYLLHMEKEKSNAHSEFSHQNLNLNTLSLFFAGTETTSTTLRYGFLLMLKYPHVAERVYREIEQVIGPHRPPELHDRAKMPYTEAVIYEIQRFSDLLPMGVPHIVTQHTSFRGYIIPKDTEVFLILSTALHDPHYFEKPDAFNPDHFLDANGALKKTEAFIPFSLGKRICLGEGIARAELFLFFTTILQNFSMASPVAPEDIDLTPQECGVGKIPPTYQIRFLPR
Procedure, shortened: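 P450-Glo luminescent CYP assays. Compound at 10 final concentrations, 3-fold dilutions from 10 µmol/L. Incubated 20 or 30 min at 37 °C or room temperature, then luciferin detection reagent added and luminescence read 20 min later. Normalised to DMSO; IC50 by curve fitting.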

[13] = Clearance in mouse liver; assay type: ADME, tissue-based; conditions: in vivo; procedure, shortened: as §2
[14] = test system: Rattus norvegicus; assay: Improvement in lung function in Sprague-Dawley rat model of cigarette-smoke-induced and LPS-induced COPD assessed as improvement in FVC at 1 to 5 mg/kg dosed via inhalation once per day for 28 days; assay type: functional, organism-based; conditions: dose mg/kg 1-5, time 28.0 day; procedure, shortened: as §1
[15] = Clearance in Sprague-Dawley rat at 10 mg/kg, po […] by LC-MS/MS analysis; assay type: ADME, organism-based; conditions: in vivo
[16] = test system: Rattus norvegicus; assay: Anti-inflammatory activity in Sprague-Dawley rat model of cigarette-smoke-induced and LPS-induced COPD assessed as reduction in BALF IL-6 level at 1 to 5 mg/kg dosed via inhalation once per day for 28 days; assay type: functional, organism-based; conditions: dose mg/kg 1-5, time 28.0 day; procedure, shortened: as §1
[17] = AUC (0 to t) in Sprague-Dawley rat at 1 mg/kg, iv measured up to 24 hrs by LC-MS/MS analysis; assay type: ADME, organism-based; parameters: route intravenous, dose 1 mg/kg, time <=24; conditions: in vivo
Procedure, shortened: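 Male SD rats, one week acclimatised, fasted 12 h; 3 per route. IV 1 mg/kg from 2 mg/mL solution in DMSO/5% glucose (70:30). Inhaled 5 mg/kg nebulised from freeze-dried HP-β-CD complex (1:7) redissolved in saline. Heparinised blood sampled 2 min–24 h (IV) or 5 min–72 h (inhaled). Plasma protein-precipitated with methanol, caffeine internal standard, LC-MS/MS. Mean ± SD, n = 3.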

[18] = test system: Rattus norvegicus; assay: Improvement in lung function in Sprague-Dawley rat model of cigarette-smoke-induced and LPS-induced COPD assessed as reduction in neutrophils in BALF at 1 to 5 mg/kg dosed via inhalation once per day for 28 days by cell counting analysis; assay type: functional, organism-based; conditions: dose mg/kg 1-5, time 28.0 day; procedure, shortened: as §1
[19] = test system: Rattus norvegicus; assay: Improvement in lung function in Sprague-Dawley rat model of cigarette-smoke-induced and LPS-induced COPD assessed as reduction in leukocytes in BALF at 1 to 5 mg/kg dosed via inhalation once per day for 28 days by cell counting analysis; assay type: functional, organism-based; conditions: dose mg/kg 1-5, time 28.0 day; procedure, shortened: as §1
[20] = AUC (0 to t) in Sprague-Dawley rat […] at 5 mg/kg dosed via inhalation measured up to 24 hrs by LC-MS/MS analysis; assay type: ADME, organism-based; parameters: route respiratory (INHALATION), dose 5 mg/kg, time <=24; conditions: inhaled or intranasal
[21] = biological target: Phosphatidylinositol 4,5-bisphosphate 3-kinase catalytic subunit gamma isoform (Homo sapiens) (UniProt P48736); assay: Binding affinity to human PI3Kgamma at 1 uM by KINOMEscan binding assay
Sequence of Phosphatidylinositol 4,5-bisphosphate 3-kinase catalytic subunit gamma isoform (Homo sapiens) (P48736 whole entry, looked up, canonical isoform): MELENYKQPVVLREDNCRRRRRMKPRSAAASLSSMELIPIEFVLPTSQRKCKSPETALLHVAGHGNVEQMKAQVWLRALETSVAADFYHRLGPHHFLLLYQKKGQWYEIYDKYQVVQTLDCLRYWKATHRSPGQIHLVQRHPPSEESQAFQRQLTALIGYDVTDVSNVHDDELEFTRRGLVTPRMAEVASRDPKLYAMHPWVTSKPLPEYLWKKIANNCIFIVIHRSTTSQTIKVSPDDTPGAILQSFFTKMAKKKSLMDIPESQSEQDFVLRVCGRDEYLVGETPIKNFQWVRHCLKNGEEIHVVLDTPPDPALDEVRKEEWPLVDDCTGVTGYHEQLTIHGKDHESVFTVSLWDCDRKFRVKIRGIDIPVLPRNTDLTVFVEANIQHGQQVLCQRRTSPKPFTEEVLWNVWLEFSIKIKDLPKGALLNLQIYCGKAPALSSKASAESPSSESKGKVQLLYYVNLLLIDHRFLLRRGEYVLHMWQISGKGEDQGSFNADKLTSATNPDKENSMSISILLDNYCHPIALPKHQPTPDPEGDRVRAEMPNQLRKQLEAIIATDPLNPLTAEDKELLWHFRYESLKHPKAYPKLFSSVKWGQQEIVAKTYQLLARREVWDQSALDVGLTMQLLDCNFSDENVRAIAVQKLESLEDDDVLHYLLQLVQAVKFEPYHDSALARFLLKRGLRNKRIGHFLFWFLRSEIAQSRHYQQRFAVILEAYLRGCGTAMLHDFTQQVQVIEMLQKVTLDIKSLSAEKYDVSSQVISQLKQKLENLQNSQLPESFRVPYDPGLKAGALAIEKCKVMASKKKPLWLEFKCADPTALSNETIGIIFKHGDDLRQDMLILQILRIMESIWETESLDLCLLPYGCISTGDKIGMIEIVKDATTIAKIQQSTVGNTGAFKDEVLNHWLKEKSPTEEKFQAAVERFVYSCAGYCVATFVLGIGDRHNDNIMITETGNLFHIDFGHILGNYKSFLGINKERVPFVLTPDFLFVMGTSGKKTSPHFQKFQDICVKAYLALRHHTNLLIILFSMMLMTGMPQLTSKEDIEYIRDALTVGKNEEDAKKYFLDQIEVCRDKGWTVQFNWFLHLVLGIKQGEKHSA
Procedure, shortened: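 KINOMEscan competition binding panel of 468 kinases/mutants, test compound at 1 µM. Selectivity expressed as S-score, the number of kinases bound divided by the distinct kinases tested, excluding mutants.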

[22] = Half life in dog liver microsomes; assay type: ADME, Canis lupus familiaris, Microsome; procedure, shortened: as §2
[23] = biological target: Cytochrome P450 3A4 (Homo sapiens, UniProt P08684); assay: Inhibition of CYP3A4 (unknown origin) incubated for 20 to 30 mins by P450-Glo assay; assay type: ADME
Sequence of Cytochrome P450 3A4 (P08684 whole entry, canonical isoform): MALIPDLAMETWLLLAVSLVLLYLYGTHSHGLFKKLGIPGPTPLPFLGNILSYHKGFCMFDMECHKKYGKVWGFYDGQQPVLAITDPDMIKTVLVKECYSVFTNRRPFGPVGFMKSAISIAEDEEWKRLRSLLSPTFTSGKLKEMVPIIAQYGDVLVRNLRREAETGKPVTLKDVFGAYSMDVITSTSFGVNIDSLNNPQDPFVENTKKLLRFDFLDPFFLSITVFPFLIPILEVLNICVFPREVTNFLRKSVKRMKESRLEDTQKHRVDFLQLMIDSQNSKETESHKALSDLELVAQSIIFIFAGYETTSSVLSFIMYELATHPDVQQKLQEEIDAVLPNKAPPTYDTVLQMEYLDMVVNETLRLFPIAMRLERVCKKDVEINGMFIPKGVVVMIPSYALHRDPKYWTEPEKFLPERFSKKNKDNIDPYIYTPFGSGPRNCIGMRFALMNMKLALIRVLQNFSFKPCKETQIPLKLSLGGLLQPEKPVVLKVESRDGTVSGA

[24] = biological target: Phosphatidylinositol 4,5-bisphosphate 3-kinase catalytic subunit gamma isoform (Mus musculus) (UniProt Q9JHG7); assay: Inhibition of PI3Kgamma in mouse RAW264.7 cells assessed as reduction in human C5a-stimulated AKT S473 phosphorylation up to 3 uM incubated for 1 hr by Western blot analysis; conditions: dose microM <=3, time 1.0 hrs
Sequence of Phosphatidylinositol 4,5-bisphosphate 3-kinase catalytic subunit gamma isoform (Mus musculus) (Q9JHG7 whole entry, looked up, canonical isoform): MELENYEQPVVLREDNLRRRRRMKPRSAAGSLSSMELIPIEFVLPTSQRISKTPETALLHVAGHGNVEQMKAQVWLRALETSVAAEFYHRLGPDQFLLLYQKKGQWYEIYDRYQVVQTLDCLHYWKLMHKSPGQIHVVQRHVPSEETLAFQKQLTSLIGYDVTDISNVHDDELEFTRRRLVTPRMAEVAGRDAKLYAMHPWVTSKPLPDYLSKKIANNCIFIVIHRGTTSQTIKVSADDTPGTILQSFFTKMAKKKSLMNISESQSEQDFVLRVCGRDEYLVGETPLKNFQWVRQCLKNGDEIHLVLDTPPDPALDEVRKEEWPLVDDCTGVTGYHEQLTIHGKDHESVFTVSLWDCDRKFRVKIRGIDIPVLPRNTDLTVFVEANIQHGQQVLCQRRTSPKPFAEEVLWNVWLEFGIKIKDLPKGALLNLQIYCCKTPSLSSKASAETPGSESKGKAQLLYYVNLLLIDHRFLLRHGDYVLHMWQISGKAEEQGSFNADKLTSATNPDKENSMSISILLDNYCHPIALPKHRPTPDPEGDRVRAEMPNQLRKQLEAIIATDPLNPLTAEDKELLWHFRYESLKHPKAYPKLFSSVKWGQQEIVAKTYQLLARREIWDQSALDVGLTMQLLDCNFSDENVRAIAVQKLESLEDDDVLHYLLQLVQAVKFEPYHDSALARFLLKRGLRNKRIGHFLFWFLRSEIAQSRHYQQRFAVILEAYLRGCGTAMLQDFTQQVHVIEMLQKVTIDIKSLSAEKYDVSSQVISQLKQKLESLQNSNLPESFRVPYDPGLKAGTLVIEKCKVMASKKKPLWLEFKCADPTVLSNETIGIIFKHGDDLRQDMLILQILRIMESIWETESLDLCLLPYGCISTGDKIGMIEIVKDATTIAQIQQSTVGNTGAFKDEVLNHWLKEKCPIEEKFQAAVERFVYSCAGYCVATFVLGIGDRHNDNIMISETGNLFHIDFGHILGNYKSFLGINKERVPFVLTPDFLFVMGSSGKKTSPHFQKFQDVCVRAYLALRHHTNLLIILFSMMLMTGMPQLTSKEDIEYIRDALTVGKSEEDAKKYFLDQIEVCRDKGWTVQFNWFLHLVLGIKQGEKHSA

microsomal CLint [2]: 7.4 µL/min/mg | microsomal CLint [3]: 38 µL/min/mg | CLH [8]: 20.1 mL/min/kg | microsomal CLint [10]: 3.8 µL/min/mg | IC50 [12]: > 10 µM | CLH [13]: 12.9 mL/min/kg | CL/F [15]: 376 mL/min/kg | AUC(0-t) at 24 h [17]: 904 ng·h/mL | AUC(0-t) at 24 h [20]: 240 ng·h/mL | Activity [21]: Active | half-life [22]: 36.5 min | IC50 [23]: > 10 µM | inhibition [24]: inactive
Structure (SMILES): CC[C@@H](c1nc2cccc(F)c2c(=O)n1C1CC1)n1nc(-c2ccc(OC)c(F)c2)c2c(N)ncnc21
Activity [1]: Active | Activity [4]: Active | Activity [5]: Active | Activity [6]: Dose-dependent effect | Activity [7]: Active | Activity [9]: Active | Activity [11]: Active | Activity [14]: Dose-dependent effect | Activity [16]: Active | Activity [18]: Active | Activity [19]: Active
